Results published in ChEMBL document CHEMBL3352496, “Design, synthesis and evaluation of novel triazole core based P-glycoprotein-mediated multidrug resistance reversal agents” (Bioorg Med Chem, 2014).
pIC50: −log10 of the molar value.

Legend:
[1] = Resistance factor, ratio of adriamycin IC50 for human K562/A02 cells over-expressing Pgp to adriamycin IC50 for human K562/A02 cells over-expressing Pgp in presence of 2.5 uM compound; assay type: functional
Outline: (§1)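 K562/A02 (P-gp-overexpressing) cells given graded adriamycin plus modulator at 2.5, 1.25, 0.625, 0.31, 0.156, 0.078 or 0.04 µM; verapamil 2.5 µM as positive control; adriamycin IC50 by MTT. Reversal fold = IC50 without modulator / IC50 with modulator. Two to three experiments, mean ± SEM.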

[2] = Reversal of P-gp-mediated multidrug resistance in human K562/A02 cells assessed as reduction of adriamycin IC50 at 2.5 uM after 48 hrs by MTT assay; assay type: cell-based; conditions: K562/A02, 48 h; outline: as §1
[3] = Resistance factor, ratio of adriamycin IC50 for human K562/A02 cells over-expressing Pgp to adriamycin IC50 for human K562/A02 cells over-expressing Pgp in presence of 0.625 uM compound; assay type: functional; outline: as §1
[4] = Resistance factor, ratio of adriamycin IC50 for human K562/A02 cells over-expressing Pgp to adriamycin IC50 for human K562/A02 cells over-expressing Pgp in presence of 5 uM compound incubated for 24 hrs followed by adriamycin treatment post compound washout; assay type: functional
Outline: (§2)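 K562/A02 cells incubated 24 h with 5 µM modulator, verapamil or vehicle, then washed with growth medium. […] Reversal fold = IC50 without modulator / IC50 with modulator. Two to three experiments, mean ± SEM.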

[5] = Resistance factor, ratio of adriamycin IC50 for human K562/A02 cells over-expressing Pgp to adriamycin IC50 for human K562/A02 cells over-expressing Pgp in presence of 0.078 uM compound; assay type: functional; outline: as §1
[6] = Reversal of P-gp-mediated multidrug resistance in human K562/A02 cells assessed as reduction of adriamycin IC50 at 5 uM incubated for 24 hrs followed by adriamycin treatment 6 hrs post compound washout measured after 48 hrs by MTT assay; assay type: cell-based; outline: as §2
[7] = Cytotoxicity against human K562/A02 cells after 48 hrs by MTT assay; assay type: functional, cell-based; conditions: K562/A02, 48 h
[8] = Resistance factor, ratio of adriamycin IC50 for human K562/A02 cells over-expressing Pgp to adriamycin IC50 for human K562/A02 cells over-expressing Pgp in presence of 1.25 uM compound; assay type: functional; outline: as §1
[9] = Reversal of P-gp-mediated multidrug resistance in human K562/A02 cells assessed as reduction of adriamycin IC50 at 0.04 uM after 48 hrs by MTT assay; assay type: cell-based; conditions: K562/A02, 48 h; outline: as §1
K562/A02 [10] = assay: Inhibition of P-gp mediated efflux in human K562/A02 cells assessed as intracellular rhodamine-123 accumulation at 5 uM incubated for 60 mins prior to substrate addition measured after 90 mins by flow cytometry relative to DMSO control
K562/A02 [11] = assay: Inhibition of P-gp mediated efflux in human K562/A02 cells assessed as intracellular rhodamine-123 accumulation at 2.5 uM incubated for 60 mins prior to substrate addition measured after 90 mins by flow cytometry relative to control; assay type: cell-based
Outline: (§3)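 K562 and K562/A02 cells pretreated 60 min with 0.5, 2.5 or 5 µM test compound or verapamil, then 5 µM rhodamine-123 added for 90 min. Cells washed twice with PBS and resuspended in medium; mean fluorescence read by flow cytometry. Fold change taken against 0.1% DMSO control in each cell group. Three independent experiments, mean ± SD.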

[12] = Reversal of P-gp-mediated multidrug resistance in human K562/A02 cells assessed as reduction of adriamycin IC50 at 5 uM incubated for 24 hrs prior to adriamycin treatment measured after 48 hrs by MTT assay; assay type: cell-based; outline: as §2
K562/A02 [13] = assay: Reversal of P-gp-mediated multidrug resistance in human K562/A02 cells assessed as reduction of adriamycin IC50 after 48 hrs by MTT assay; assay type: cell-based
[14] = Resistance factor, ratio of adriamycin IC50 for human K562/A02 cells over-expressing Pgp to adriamycin IC50 for human K562/A02 cells over-expressing Pgp in presence of 0.04 uM compound; assay type: functional; outline: as §1
[15] = Cytotoxicity against human K562/A02 cells at 5 uM after 48 hrs by MTT assay; assay type: cell-based; conditions: k562/a02, 48 h
Outline: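 Adriamycin-selected K562/A02 cells given test compound alone at 5 µM for 48 h; cytotoxicity scored by MTT as intrinsic growth inhibition.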

[16] = Reversal of P-gp-mediated multidrug resistance in human K562/A02 cells assessed as reduction of adriamycin IC50 at 5 uM incubated for 24 hrs followed by adriamycin treatment post compound washout measured after 48 hrs by MTT assay; assay type: cell-based; outline: as §2
K562/A02 [17] = assay: Inhibition of P-gp mediated efflux in human K562/A02 cells assessed as intracellular rhodamine-123 accumulation at 5 uM incubated for 60 mins prior to substrate addition measured after 90 mins by flow cytometry relative to control; assay type: cell-based; outline: as §3
[18] = Reversal of P-gp-mediated multidrug resistance in human K562/A02 cells assessed as reduction of adriamycin IC50 at 0.625 uM after 48 hrs by MTT assay; assay type: cell-based; conditions: K562/A02, 48 h; outline: as §1
K562/A02 [19] = assay: Inhibition of P-gp mediated efflux in human K562/A02 cells assessed as intracellular rhodamine-123 accumulation at 0.5 uM incubated for 60 mins prior to substrate addition measured after 90 mins by flow cytometry relative to control; assay type: cell-based; outline: as §3
[20] = Reversal of P-gp-mediated multidrug resistance in human K562/A02 cells assessed as reduction of adriamycin IC50 at 5 uM incubated for 24 hrs followed by adriamycin treatment 12 hrs post compound washout measured after 48 hrs by MTT assay; assay type: cell-based; outline: as §2
[21] = Reversal of P-gp-mediated multidrug resistance in human K562/A02 cells assessed as reduction of adriamycin IC50 at 0.156 uM after 48 hrs by MTT assay; assay type: cell-based; conditions: K562/A02, 48 h; outline: as §1
[22] = Resistance factor, ratio of adriamycin IC50 for human K562/A02 cells over-expressing Pgp to adriamycin IC50 for human K562/A02 cells over-expressing Pgp in presence of 5 uM compound incubated for 24 hrs prior to adriamycin treatment; assay type: functional; outline: as §2
[23] = Reversal of P-gp-mediated multidrug resistance in human K562/A02 cells assessed as reduction of adriamycin IC50 at 5 uM after 48 hrs by MTT assay; assay type: cell-based; conditions: K562/A02, 48 h
Outline: (§4)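 MTT on K562/A02 cells exposed to a series of adriamycin concentrations, with or without modulator at 5 µM; 0.1% DMSO as solvent control. Reversal fold = adriamycin IC50 without modulator / IC50 with modulator.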

[24] = Reversal of P-gp-mediated multidrug resistance in human K562/A02 cells assessed as reduction of adriamycin IC50 at 0.078 uM after 48 hrs by MTT assay; assay type: cell-based; conditions: K562/A02, 48 h; outline: as §1
[25] = Resistance factor, ratio of adriamycin IC50 for human K562/A02 cells over-expressing Pgp to adriamycin IC50 for human K562/A02 cells over-expressing Pgp in presence of 5 uM compound; assay type: functional; outline: as §4
[26] = Reversal of P-gp-mediated multidrug resistance in human K562/A02 cells assessed as reduction of adriamycin IC50 at 0.31 uM after 48 hrs by MTT assay; assay type: cell-based; conditions: K562/A02, 48 h; outline: as §1
[27] = Resistance factor, ratio of adriamycin IC50 for human K562/A02 cells over-expressing Pgp to adriamycin IC50 for human K562/A02 cells over-expressing Pgp in presence of 0.156 uM compound; assay type: functional; outline: as §1
[28] = Reversal of P-gp-mediated multidrug resistance in human K562/A02 cells assessed as reduction of adriamycin IC50 at 1.25 uM after 48 hrs by MTT assay; assay type: cell-based; conditions: K562/A02, 48 h; outline: as §1
[29] = Cytotoxicity against human GES-1 cells after 48 hrs by MTT assay; assay type: cell-based; conditions: GES1, 48 h
[30] = Resistance factor, ratio of adriamycin IC50 for human K562/A02 cells over-expressing Pgp to adriamycin IC50 for human K562/A02 cells over-expressing Pgp in presence of 0.31 uM compound; assay type: functional; outline: as §1
K562/A02 [31] = assay: Inhibition of P-gp mediated efflux in human K562/A02 cells assessed as intracellular rhodamine-123 accumulation incubated for 60 mins prior to substrate addition measured after 90 mins by flow cytometry relative to control; assay type: cell-based; outline: as §3
[32] = Resistance factor, ratio of adriamycin IC50 for human K562/A02 cells over-expressing Pgp to adriamycin IC50 for human K562/A02 cells over-expressing Pgp in presence of 5 uM compound incubated for 24 hrs followed by adriamycin treatment 12 hrs post compound washout; assay type: functional; outline: as §2
[33] = Resistance factor, ratio of adriamycin IC50 for human K562/A02 cells over-expressing Pgp to adriamycin IC50 for human K562/A02 cells over-expressing Pgp in presence of 5 uM compound incubated for 24 hrs followed by adriamycin treatment 6 hrs post compound washout; assay type: functional; outline: as §2

COc1cc2c(cc1OC)CN(CCn1cc(COc3ccccc3NC(=O)c3ccc(C(C)(C)C)cc3)nn1)CC2
Ratio IC50 [1]: 18.5 | pIC50 [2]: 5.53 | Ratio IC50 [3]: 10.5 | Ratio IC50 [4]: 7.7 | Ratio IC50 [5]: 1.3 | pIC50 [6]: 4.45 | pIC50 [7]: < 4.10 | Ratio IC50 [8]: 17.4 | pIC50 [9]: 4.48 | Ratio (K562/A02 [10]): 2.4 | fold change (FC) (K562/A02 [11]): 2.4 | pIC50 [12]: 5.67 | Activity (K562/A02 [13]): Dose-dependent effect | Ratio IC50 [14]: 1.6 | Activity [15]: < 10% | pIC50 [16]: 4.96 | fold change (FC) (K562/A02 [17]): 4.04 | pIC50 [18]: 5.28 | fold change (FC) (K562/A02 [19]): 1.55 | pIC50 [20]: 4.26 | pIC50 [21]: 4.43 | Ratio IC50 [22]: 37.4 | pIC50 [23]: 5.78 | pIC50 [24]: 4.36 | Ratio IC50 [25]: 32.5 | pIC50 [26]: 5.19 | Ratio IC50 [27]: 1.5 | pIC50 [28]: 5.50 | pIC50 [29]: < 4.10 | Ratio IC50 [30]: 8.6 | inhibition (K562/A02 [31]): Dose-dependent effect | Ratio IC50 [32]: 1.5 | Ratio IC50 [33]: 2.4
